The GI50 is the concentration giving 50% growth inhibition. Low values mean greater sensitivity of the cells, high ones lower sensitivity of the cells. For orientation: IC50 means the concentration at which inhibition is half-maximal. High values mean weaker potency, low ones greater potency. The term MRT denotes a mean duration of stay, worked out from the concentration-time curve. Usually AUC stands for the area under the concentration-time curve, a measure of exposure. Read a low AUC as low exposure. As usually defined, the fraction unbound is free concentration divided by total concentration. A high value points to much free substance. As usually defined, the T/C is the ratio of treated to control.

Experimental findings from ChEMBL document CHEMBL4052653, “Discovery of Novel and Potent Stearoyl Coenzyme A Desaturase 1 (SCD1) Inhibitors as Anticancer Agents” (Bioorg Med Chem, 2017) are described below.

The test system of one series is HCT-116. Put plainly: Growth inhibition of human HCT116 cells after 72 hrs by CellTiter-Glo luminescence assay. The settings on record: HCT-116, 72 h. Type of series: functional. A digest of the protocol:
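HCT116 cells seeded at 9 × 10^2 cells/well and cultured 24 h. Compounds diluted in growth medium to final concentrations and added. Proliferation read by CellTiter-Glo luminescence after 72 h.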

The target of series [1] is T1, Stearoyl-CoA desaturase (Homo sapiens, UniProt O00767).
T1 sequence (O00767 whole entry): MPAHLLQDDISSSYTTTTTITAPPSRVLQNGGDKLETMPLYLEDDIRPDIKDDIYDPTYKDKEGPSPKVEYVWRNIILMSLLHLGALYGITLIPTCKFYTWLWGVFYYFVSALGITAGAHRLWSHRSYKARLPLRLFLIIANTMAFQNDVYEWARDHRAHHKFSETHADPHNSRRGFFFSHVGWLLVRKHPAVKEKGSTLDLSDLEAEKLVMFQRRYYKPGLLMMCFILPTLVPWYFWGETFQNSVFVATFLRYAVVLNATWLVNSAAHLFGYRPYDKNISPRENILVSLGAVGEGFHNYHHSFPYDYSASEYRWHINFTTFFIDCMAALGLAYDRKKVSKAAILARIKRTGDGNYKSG
Put plainly: Displacement of (5-(6-(10H-spiro(1-benzofuran-3,30-pyrrolidin)-10-yl)pyridazin-3-yl)-1,2,4-oxadiazol-3-yl)[3H2]methanol from SCD1 in human liver microsomes after 120 mins TopCount liquid scintillation counting method. Put shortly:
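Human SCD1 liver microsomes incubated 120 min with 3.0 nM [3H]-ligand and test compound over a range of concentrations. Bound ligand collected on PEI-pretreated GF/B filters, washed five times, counted by scintillation. Controls: DMSO (100%) and 10 µM unlabeled reference ligand (0%). IC50 from a three-parameter logistic fit.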
For orientation: Liver microsomes are vesicles of endoplasmic reticulum, rich in cytochrome P450 enzymes.

The nature of series [2]: Stability in human liver microsomes. Type of series: ADME, microsome. The settings on record: read-out: Stability.
Series [3] can be described thus: Stability in mouse liver microsomes. Type of series: ADME, microsome. The settings on record: read-out: Stability.
The nature of series [4]: Mean residence time in po dosed mouse administered as cassette dose. It is filed as ADME, organism-based. The settings on record: in vivo. Put shortly: (§1)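 Mouse cassette-dosing PK: 0.1 mg/kg iv and 1 mg/kg po. Total clearance given in […]. AUC (ng·h/mL) and MRT (h) taken after the oral dose.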
A short description of series [5]: AUC in po dosed mouse administered as cassette dose. It is filed as ADME, organism-based. The settings on record: in vivo. A digest of the protocol: as §1
A short description of series [6]: Total clearance in mouse at 0.1 mg/kg, iv or 1 mg/kg, po administered as cassette dose. It is filed as ADME, organism-based. The settings on record: in vivo. Put shortly:
as §1

A short description of series [7]: Fraction unbound in mouse plasma. Type of series: ADME, cell-free.
Series [8] has as its target T1, Stearoyl-CoA desaturase. Put plainly: Inhibition of SCD1 (unknown origin).
A short description of series [9]: Mean residence time in mouse at 1 mg/kg, po administered as cassette dose. It is filed as ADME, organism-based. The settings on record: in vivo. Put shortly: as §1
Series [10] relates to Mus musculus. Put plainly: AUC in mouse at 1 mg/kg, po administered as cassette dose. As to conditions: in vivo. Type of series: ADME, organism-based. A digest of the protocol:
as §1

In series [11] the test system is Mus musculus. Put plainly: In-vivo inhibition of SCD1 in athymic nude mouse xenografted with human HCT116 cells assessed as decrease in desaturation index of phosphatidylcholine at 0.3 to 30 mg/kg, po bid measured after 16 hrs by LC/MS analysis. Type of series: functional, organism-based. Put shortly: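 Nude mice bearing HCT116 xenografts of about 200 mm3, randomized. Oral dosing at 0.3, 3 and 30 mg/kg bid in 0.5% methylcellulose. Tumors collected 16 h after two doses and homogenized in isopropanol. Lipids analyzed by LC/Orbitrap MS. DI taken as the ratio PC C36:3/PC C36:0. Statistics by Williams' test.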
(Xenograft models place foreign cells or tissue in a host animal.)

Series [12] relates to Mus musculus. Put plainly: Toxicity in athymic BALB/cA Jc1-nu/nu mouse at 1 mg/kg, po bid administered for 28 days. Type of series: organism-based. The settings on record: in vivo, 672 h.
For the next series, the system named is 786-0. Put plainly: Antitumor activity against human 786-O cells xenografted in athymic BALB/cA Jc1-nu/nu mouse assessed as tumor growth inhibition at 1 mg/kg, po bid administered for 28 days measured twice per week. Type of series: functional. Put shortly: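 Female BALB/c nu/nu mice, 7 weeks old, inoculated subcutaneously in the flank with 3.0 × 10^6 786-O cells (1:1 with Matrigel). Randomized at mean tumor volume of about 130 mm3, n = 8/group. Dosed orally at 1 mg/kg bid, or with 0.5% methylcellulose vehicle, for 28 days at 10 mL/kg. Calipers used twice weekly, volume = W²×L/2. T/C taken at Day 28; Student's t-test.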

The source made the active and inactive calls. The rule behind the calls is not given here.

In turn, `NC1(c2ccccc2)CCN(c2ccc(-c3nc(CO)no3)nn2)CC1` gave a GI50 in the series with HCT-116 of 530 nM. Further, on Stearoyl-CoA desaturase [1], the half-inhibitory concentration (IC50) amounted to 220 nM.
For the compound `N#CC1(c2ccc(S(F)(F)(F)(F)F)cc2)CCN(c2ccc(-c3nc(CO)no3)nn2)CC1`, it took 8.4 nM to inhibit growth with HCT-116 by half (GI50). Moreover, the microsomal CLint in [2] was 7 µL/min/mg; in series [3], 24 µL/min/mg. On Stearoyl-CoA desaturase [1], this compound gave an IC50 of 9.5 nM.
In series [4], `OCc1nnc(-c2ccc(N3CCC(c4ccc(C(F)(F)F)cc4)(C(F)(F)F)CC3)nn2)s1` showed an MRT of 4.1 h. Moreover, the GI50 with HCT-116 was 1.1 nM. The same compound returned an area under the curve (AUC) in series [5] of 1190 ng·h/mL. The clearance in [6] is 15.9 mL/min/kg. The microsomal CLint in series [3] came to 1 µL/min/mg. In series [7], this compound displayed a fraction unbound of 0.03. The same compound registered a half-inhibitory concentration (IC50) at Stearoyl-CoA desaturase [1] of 2.5 nM.
In the series on HCT-116, `N#CC1(c2ccc(C(F)(F)F)cc2)CCN(c2ccc(-c3nc(CO)no3)nn2)CC1` returned a 50% growth inhibitory concentration (GI50) of 39 nM. Also, the microsomal CLint in series [2] amounted to 2 µL/min/mg; in [3], 33 µL/min/mg. The half-maximal inhibitory concentration (IC50) on Stearoyl-CoA desaturase [1] amounted to 27 nM.
In series [4], `OCc1nsc(-c2ccc(N3CCC(c4ccc(C(F)(F)F)cc4)(C(F)(F)F)CC3)nn2)n1` gave an MRT of 4.2 h. Besides, the GI50 in the series on HCT-116 was 1.3 nM. Further, in series [2], the microsomal CLint is 10 µL/min/mg. The compound further had an exposure (AUC) in [5] of 1820 ng·h/mL. Moreover, the clearance in [6] was 8.23 mL/min/kg. Further, the fraction unbound in series [7] stood at 0.01. The same compound showed an IC50 at Stearoyl-CoA desaturase [1] of 1.2 nM.
In turn, `OCc1noc(-c2ccc(N3CCC(c4ccccc4)(C(F)(F)F)CC3)nn2)n1` had a GI50 in the series with HCT-116 of 39 nM. At Stearoyl-CoA desaturase [1], this compound yielded an IC50 of 38 nM.
For the compound `N#CC1(c2cccc(Cl)c2)CCN(c2ccc(-c3nc(CO)no3)nn2)CC1`, in the series with HCT-116, it took 200 nM to inhibit growth by half (GI50). This compound also displayed an IC50 on Stearoyl-CoA desaturase [1] of 15 nM.
Take `OCc1noc(-c2ccc(N3CCC4(COc5ccccc54)C3)nn2)n1` (stereo unspecified): the IC50 against Stearoyl-CoA desaturase [8] is 4.6 nM. Further, in series [9], the MRT amounted to 2.3 h. In the series with Mus musculus [10], this compound yielded an AUC of 299 ng·h/mL.
For `N#CC1(c2ccc([N+](=O)[O-])cc2)CCN(c2ccc(-c3nc(CO)no3)nn2)CC1`, in the series with HCT-116, growth was halved (GI50) at 170 nM. In addition, the microsomal CLint in series [2] was determined as 6 µL/min/mg; in series [3], 11 µL/min/mg. Besides, on Stearoyl-CoA desaturase [1], the IC50 is 100 nM.
`N#CC1(c2ccc(Cl)cc2)CCN(c2ccc(-c3nc(CO)no3)nn2)CC1` gave a GI50 with HCT-116 of 110 nM. In series [3], the microsomal CLint was 39 µL/min/mg. On Stearoyl-CoA desaturase [1], the IC50 is 20 nM.
Compound `N#CC1(c2ccc(OC(F)(F)F)cc2)CCN(c2ccc(-c3nc(CO)no3)nn2)CC1` showed a 50% growth inhibitory concentration (GI50) in the series on HCT-116 of 32 nM. For the same compound, in series [3], the microsomal CLint is 35 µL/min/mg. The half-inhibitory concentration (IC50) at Stearoyl-CoA desaturase [1] amounted to 11 nM.
For `OCc1noc(-c2ccc(N3CCC(O)(c4ccccc4)CC3)nn2)n1`, in the series with HCT-116, the GI50 was over 1000 nM. At Stearoyl-CoA desaturase [1], this compound showed an IC50 of 130 nM.
For `N#CC1(c2ccccc2)CCN(c2ccc(-c3nc(CO)no3)nn2)CC1`, the GI50 in the series on HCT-116 came out at 530 nM. The compound also gave a 50% inhibitory concentration (IC50) on Stearoyl-CoA desaturase [1] of 190 nM.
With `OCc1nnc(-c2ccc(N3CCC(c4ccc(C(F)(F)F)cc4)(C(F)(F)F)CC3)nn2)o1`, the MRT in series [4] was 4.2 h. In the series with HCT-116, this compound gave a GI50 of 2.7 nM. The inhibition result in the series with Mus musculus [11] is “Active”. The microsomal CLint is 14 µL/min/mg in [2] and 33 µL/min/mg in series [3]. In series [5], this compound displayed an AUC of 3760 ng·h/mL. For the same compound, in series [6], the clearance is 5.17 mL/min/kg. In the series with Mus musculus [12], the Activity entry is “Non-Toxic”. In addition, in the series with 786-0, the T/C is listed as 32.8%. In addition, the unbound share (fraction unbound) in series [7] turned out to be 0.07. For the same compound, on Stearoyl-CoA desaturase [1], the IC50 amounted to 4.7 nM.
Compound `COC1(c2ccccc2)CCN(c2ccc(-c3nc(CO)no3)nn2)CC1` showed a GI50 in the series with HCT-116 of 410 nM. The compound also had a concentration for half-maximal inhibition (IC50) on Stearoyl-CoA desaturase [1] of 110 nM.
Regarding `CC(C)(C)c1ccc(C2(C#N)CCN(c3ccc(-c4nc(CO)no4)nn3)CC2)cc1`, in the series on HCT-116, the GI50 came out at 37 nM. Besides, the microsomal CLint in series [3] stood at 119 µL/min/mg. Besides, the IC50 on Stearoyl-CoA desaturase [1] amounted to 21 nM.
Regarding `N#CC1(c2ccccc2Cl)CCN(c2ccc(-c3nc(CO)no3)nn2)CC1`, in the series on HCT-116, the GI50 came to 240 nM. On Stearoyl-CoA desaturase [1], the IC50 was 80 nM.
In turn, `OCc1noc(-c2ccc(N3CCC(c4ccc(C(F)(F)F)cc4)(C(F)(F)F)CC3)nn2)n1` showed an MRT in series [4] of 3.2 h. Growth in the series on HCT-116 was halved (GI50) at 1.3 nM. Further, the microsomal CLint is 20 µL/min/mg in series [2] and 19 µL/min/mg in series [3]. Also, in series [5], the AUC was determined as 432 ng·h/mL. This compound also had a clearance in series [6] of 15.4 mL/min/kg. The fraction unbound in [7] is 0.05. The same compound showed a concentration for half-maximal inhibition (IC50) at Stearoyl-CoA desaturase [1] of 2.3 nM.
